# Published values pooled from the literature.
# Compare with care: the assays were run in different laboratories.
# Target: 3-phosphoinositide-dependent protein kinase 1 (PDPK1, Homo sapiens, UniProt O15530)
# Residues used in one study (O15530 1-556): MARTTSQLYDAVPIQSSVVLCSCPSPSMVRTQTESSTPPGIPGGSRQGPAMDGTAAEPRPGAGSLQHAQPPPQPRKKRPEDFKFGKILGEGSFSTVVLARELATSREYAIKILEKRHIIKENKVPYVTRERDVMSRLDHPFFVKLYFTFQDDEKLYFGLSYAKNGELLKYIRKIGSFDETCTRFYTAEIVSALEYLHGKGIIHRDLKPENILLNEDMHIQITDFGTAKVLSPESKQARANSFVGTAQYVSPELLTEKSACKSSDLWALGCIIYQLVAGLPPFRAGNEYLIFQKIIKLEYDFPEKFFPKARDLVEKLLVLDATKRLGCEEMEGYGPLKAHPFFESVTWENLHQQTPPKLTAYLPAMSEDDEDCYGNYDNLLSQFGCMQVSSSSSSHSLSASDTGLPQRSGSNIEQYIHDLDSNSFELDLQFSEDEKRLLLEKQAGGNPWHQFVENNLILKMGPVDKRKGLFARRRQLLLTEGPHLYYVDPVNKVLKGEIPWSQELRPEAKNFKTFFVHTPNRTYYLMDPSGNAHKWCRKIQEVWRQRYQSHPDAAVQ
SMILES,read-out,method,tested at,remaining binding
COc1ccc2c(c1)O[C@H](c1ccc(OC)c(OC)c1)C[C@@H]2NC(=O)C1(c2ccc3c(c2)OC(F)(F)O3)CC1,cell-free assay,competition with immobilised ligand,1 µM,100%
O=C(c1ccc(Nc2nccc(-c3cc4ccccc4s3)n2)cc1)N1CCC(N2CCCC2)CC1,binding,competition with immobilised ligand,1 µM,100%
Nc1ncc2c(n1)-c1c([nH]c3ccc(C#CC4CC4)cc13)CCCC2,binding,competition with immobilised ligand,1 µM,91%
C[C@@H]1CN(c2ccc3ncc(-c4ccc5[nH]nc(C6CC6)c5c4)n3n2)C[C@H](C)O1,binding,competition with immobilised ligand,50 nM,100%
CC1CCCN1c1nccc(-c2cnn3ncccc23)n1 (stereo not drawn),binding,,1 µM,89%
Cc1cnc(Nc2ccc(C(=O)N3CCC(N4CCCC4)CC3)cc2)nc1-c1cc2ccccc2s1,binding,competition with immobilised ligand,1 µM,72%
Cc1cnn2ncc(-c3ccnc(N(C)C)n3)c2c1,binding,,1 µM,100%
CN1CC[C@H](c2c(O)cc(O)c3c(=O)cc(-c4ccccc4Cl)oc23)[C@H](O)C1,cell-free assay,competition with immobilised ligand,10 µM,100%
N[C@@H]1CCN(c2nccc(-c3cnn4ncccc34)n2)C1,binding,,1 µM,96%
Cc1ccc(NC(=O)c2ccc(CN3CCN(C)CC3)cc2)cc1Nc1nccc(-c2cccnc2)n1,cell-free assay,competition with immobilised ligand,10 µM,100%
Cc1c(C(=O)O)cc(-c2ccc(C3CCNCC3)cc2)c2ccc(-c3ccc(C(F)(F)F)cc3)cc12,binding,competition with immobilised ligand,1 µM,100%
C[C@@H]1CCN(c2nccc(-c3cnn4ncccc34)n2)C1,binding,,1 µM,89%
O=C(NCC1CCOCC1)c1n[nH]cc1NC(=O)c1c(F)cccc1F,binding,competition with immobilised ligand,1 µM,100%
O=C(Nc1cccnn1)N1CC(C/C=C/c2cncc(Oc3ccc(C(F)(F)F)cn3)n2)C1,cell-free assay,competition with immobilised ligand,1 µM,97%
CCN(CC)CCNC(=O)c1c(C)[nH]c(/C=C2\C(=O)Nc3ccc(F)cc32)c1C,cell-free assay,competition with immobilised ligand,10 µM,39%
Cc1nc(Cc2cccc(C(F)(F)F)c2)sc1-c1ccc(C(N)=O)nc1,cell-free assay,competition with immobilised ligand,1 µM,82%
CNC(=O)c1cc(Oc2ccc(NC(=O)Nc3ccc(Cl)c(C(F)(F)F)c3)cc2)ccn1,cell-free assay,competition with immobilised ligand,10 µM,85%
CN(C)c1ncc(F)c(-c2cnn3ncccc23)n1,binding,,1 µM,99%
CCN1CCN(Cc2ccc(C(=O)Nc3ccc(C)c(Oc4ccc5c(c4)CC(=O)N5)c3)cc2C(F)(F)F)CC1,binding,competition with immobilised ligand,1 µM,100%
COc1ccc2cc(OCC3(C(=O)O)CN(C(=O)c4ccc(F)cc4)C3)ccc2c1,cell-free assay,competition with immobilised ligand,1 µM,100%
CCN(CC)Cc1cc(Nc2ccnc3cc(Cl)ccc23)ccc1O,cell-free assay,competition with immobilised ligand,0.1 µM,100%
C=CC(=O)N1CCC(C(=O)NCC(=O)N2CCN(c3nc(-c4cnc(N)nc4C(F)F)nc(N4CCOCC4)n3)CC2)CC1,binding,competition with immobilised ligand,1 µM,93%
CC(C)(C)c1ccc(-c2nc(CBr)nn2-c2cccc(O)c2)cc1,cell-free assay,competition with immobilised ligand,10 µM,89%
COc1ccnn2ncc(-c3ccnc(N(C)C)n3)c12,binding,,1 µM,100%
CNC(=O)Nc1ccc2c(c1)CC[C@@]21OC(=O)N(CC(=O)N(Cc2ccc(F)cc2)[C@@H](C)C(F)(F)F)C1=O,cell-free assay,competition with immobilised ligand,1 µM,88%
c1cnn2ncc(-c3ccnc(N4CCC45COC5)n3)c2c1,binding,,1 µM,98%
Cc1c(-c2ccccc2)oc2c(C(=O)OCCN3CCCCC3)cccc2c1=O,cell-free assay,competition with immobilised ligand,10 µM,100%
CN(C)C(=O)Cn1cc(-c2nc([C@@](C)(c3ccc(-c4cnc(N)nc4)cc3)C3CC3)no2)cn1,cell-free assay,competition with immobilised ligand,1 µM,99%
CS(=O)(=O)CCNCc1ccc(-c2ccc3ncnc(Nc4ccc(OCc5cccc(F)c5)c(Cl)c4)c3c2)o1,cell-free assay,competition with immobilised ligand,0.1 µM,100%
O=C(NC[C@@H]1[C@H]2CN(C(=O)OCc3cc(C(F)(F)F)cc(C(F)(F)F)c3)C[C@@H]12)c1ccc2[nH]nnc2c1,cell-free assay,competition with immobilised ligand,1 µM,96%
Cc1nc(Nc2ncc(C(=O)Nc3c(C)cccc3Cl)s2)cc(N2CCN(CCO)CC2)n1,cell-free assay,competition with immobilised ligand,0.1 µM,100%
COc1cnc(Nc2cccc(S(N)(=O)=O)c2)nc1N1CCN(c2ccccc2)CC1,binding,competition with immobilised ligand,1 µM,100%
O=C(NCCCN1CCOCC1)c1ccc(Nc2nccc(-c3cc4ccccc4s3)n2)cc1,binding,competition with immobilised ligand,1 µM,99%
